Data published in ChEMBL document CHEMBL4765413, “Discovery of novel anti-angiogenesis agents. Part 11: Development of PROTACs based on active molecules with potency of promoting vascular normalization” (Eur J Med Chem, 2020).

Columns and labels:
[1] = target: Vascular endothelial growth factor receptor 2 (Homo sapiens, UniProt P35968); assay: Inhibition of recombinant human N-terminal GST-tagged VEGFR2 (789 to end residues) expressed in baculovirus infected Sf9 insect cells using Poly (4:1 Glu, Tyr) as substrate incubated for 1 hr by ADP-Glo luminescent assay
Chain of Vascular endothelial growth factor receptor 2 (P35968 whole entry): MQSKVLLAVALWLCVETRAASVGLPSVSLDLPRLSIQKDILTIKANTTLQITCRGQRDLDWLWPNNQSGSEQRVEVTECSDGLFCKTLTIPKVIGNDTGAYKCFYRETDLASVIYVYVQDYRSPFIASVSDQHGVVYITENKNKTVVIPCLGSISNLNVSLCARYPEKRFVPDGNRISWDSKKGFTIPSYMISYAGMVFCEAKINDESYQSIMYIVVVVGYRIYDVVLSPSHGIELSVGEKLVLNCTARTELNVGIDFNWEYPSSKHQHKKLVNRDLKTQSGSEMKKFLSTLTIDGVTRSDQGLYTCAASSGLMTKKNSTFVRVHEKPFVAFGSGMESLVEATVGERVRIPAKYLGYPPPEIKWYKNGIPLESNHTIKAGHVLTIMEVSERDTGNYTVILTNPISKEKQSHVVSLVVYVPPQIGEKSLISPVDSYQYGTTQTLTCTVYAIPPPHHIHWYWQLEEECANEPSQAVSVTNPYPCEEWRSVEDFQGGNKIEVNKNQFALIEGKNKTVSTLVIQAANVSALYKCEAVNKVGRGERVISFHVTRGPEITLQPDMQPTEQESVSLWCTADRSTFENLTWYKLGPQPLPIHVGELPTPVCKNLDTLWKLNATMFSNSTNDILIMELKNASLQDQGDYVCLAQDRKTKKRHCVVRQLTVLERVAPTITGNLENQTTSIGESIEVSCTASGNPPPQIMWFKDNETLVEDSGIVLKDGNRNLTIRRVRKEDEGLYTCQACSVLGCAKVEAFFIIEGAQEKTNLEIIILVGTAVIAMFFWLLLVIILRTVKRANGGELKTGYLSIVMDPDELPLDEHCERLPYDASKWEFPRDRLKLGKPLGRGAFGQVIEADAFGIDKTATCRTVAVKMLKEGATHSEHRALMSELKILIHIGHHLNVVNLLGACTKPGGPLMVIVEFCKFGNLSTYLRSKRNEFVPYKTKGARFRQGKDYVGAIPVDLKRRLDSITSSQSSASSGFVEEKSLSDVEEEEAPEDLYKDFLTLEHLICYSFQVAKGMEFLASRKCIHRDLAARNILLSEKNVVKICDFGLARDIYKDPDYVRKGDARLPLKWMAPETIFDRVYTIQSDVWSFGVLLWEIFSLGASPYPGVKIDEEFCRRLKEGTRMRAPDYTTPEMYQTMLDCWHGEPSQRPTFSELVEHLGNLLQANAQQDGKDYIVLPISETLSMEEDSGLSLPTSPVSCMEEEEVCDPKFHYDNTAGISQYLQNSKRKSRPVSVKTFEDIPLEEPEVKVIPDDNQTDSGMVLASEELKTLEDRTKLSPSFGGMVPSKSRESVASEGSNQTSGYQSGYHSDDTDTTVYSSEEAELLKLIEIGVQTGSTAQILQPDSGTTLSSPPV

HEK293 = assay: Cytotoxicity against HEK293 cells measured after 24 hrs by MTT assay; type: cell-based; conditions: human, hek293, 24 h
EA.hy 926 = assay: Antiangiogenic activity in human EA.hy 926 cells measured after 24 hrs by MTT assay; conditions: EA.hy 926, 24 h
[2] = target: von Hippel-Lindau disease tumor suppressor/Vascular endothelial growth factor receptor 2 (Homo sapiens) (UniProt P35968+P40337); assay: Protac activity at VHL/VEGFR2 in human EA.hy 926 cells assessed as induction of VEGFR2 degradation at 80 uM measured after 72 hrs by Western blot analysis relative to control; type: cell-based
Chain of von Hippel-Lindau disease tumor suppressor/Vascular endothelial growth factor receptor 2 (Homo sapiens) (P35968 20-1356 limits assumed): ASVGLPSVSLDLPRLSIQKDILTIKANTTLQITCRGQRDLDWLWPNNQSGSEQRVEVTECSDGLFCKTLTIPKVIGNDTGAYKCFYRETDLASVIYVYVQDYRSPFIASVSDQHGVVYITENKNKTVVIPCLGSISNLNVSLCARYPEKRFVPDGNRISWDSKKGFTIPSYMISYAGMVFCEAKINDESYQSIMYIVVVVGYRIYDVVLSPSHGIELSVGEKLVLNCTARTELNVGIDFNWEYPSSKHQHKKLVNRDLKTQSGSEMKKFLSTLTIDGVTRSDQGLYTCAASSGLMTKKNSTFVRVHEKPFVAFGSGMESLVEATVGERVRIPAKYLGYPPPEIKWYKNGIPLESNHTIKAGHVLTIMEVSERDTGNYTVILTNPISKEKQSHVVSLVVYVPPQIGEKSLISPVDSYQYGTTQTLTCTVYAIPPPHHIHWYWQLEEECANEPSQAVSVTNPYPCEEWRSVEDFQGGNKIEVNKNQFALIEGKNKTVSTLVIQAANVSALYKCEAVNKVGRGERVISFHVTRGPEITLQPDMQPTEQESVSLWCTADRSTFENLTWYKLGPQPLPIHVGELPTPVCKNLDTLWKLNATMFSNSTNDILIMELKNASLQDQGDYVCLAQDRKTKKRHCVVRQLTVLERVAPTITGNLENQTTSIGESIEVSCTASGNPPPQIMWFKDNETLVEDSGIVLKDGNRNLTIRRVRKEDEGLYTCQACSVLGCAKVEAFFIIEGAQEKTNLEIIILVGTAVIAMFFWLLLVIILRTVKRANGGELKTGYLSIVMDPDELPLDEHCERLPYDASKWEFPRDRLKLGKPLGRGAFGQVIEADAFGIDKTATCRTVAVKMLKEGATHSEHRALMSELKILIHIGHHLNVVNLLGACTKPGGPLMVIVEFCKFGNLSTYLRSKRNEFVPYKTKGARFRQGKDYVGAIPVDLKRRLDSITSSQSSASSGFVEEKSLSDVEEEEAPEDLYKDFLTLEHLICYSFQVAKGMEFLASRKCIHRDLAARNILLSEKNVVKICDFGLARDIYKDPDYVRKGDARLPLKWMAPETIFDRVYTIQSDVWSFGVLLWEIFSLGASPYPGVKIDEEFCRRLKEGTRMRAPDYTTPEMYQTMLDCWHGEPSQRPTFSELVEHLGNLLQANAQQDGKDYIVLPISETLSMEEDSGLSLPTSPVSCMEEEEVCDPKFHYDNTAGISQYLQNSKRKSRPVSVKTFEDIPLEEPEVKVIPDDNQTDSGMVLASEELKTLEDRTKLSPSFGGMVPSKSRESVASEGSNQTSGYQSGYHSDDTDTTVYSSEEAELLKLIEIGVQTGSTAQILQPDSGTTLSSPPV
Chain of von Hippel-Lindau disease tumor suppressor/Vascular endothelial growth factor receptor 2 (Homo sapiens) (P40337 whole entry partner): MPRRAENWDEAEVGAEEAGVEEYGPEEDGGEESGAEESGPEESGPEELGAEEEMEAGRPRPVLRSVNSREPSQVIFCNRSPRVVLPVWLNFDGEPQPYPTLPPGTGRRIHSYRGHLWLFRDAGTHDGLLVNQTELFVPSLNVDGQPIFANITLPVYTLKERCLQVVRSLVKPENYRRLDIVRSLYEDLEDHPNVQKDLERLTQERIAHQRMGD
Summary of the method: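 EA.hy926 cells were exposed to DMSO vehicle or test compound, then lysed in SDS sample buffer and normalized by BCA protein assay. Equal protein amounts were run on SDS-PAGE and transferred to PVDF. Membranes were blocked in 5% milk/TBS-Tween and probed with anti-VEGFR-2 (1:500), with GAPDH (1:10000) as loading control. Detection used HRP secondary and ECL, with densitometric quantification.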

Row | IC50 [1] [nM] | Activity [2] [%] | SMILES | Activity (HEK293) | IC50 (EA.hy 926) [nM]
1 | 80.4 |  | Cc1ccc(F)c(NC(=O)Nc2ccc(-c3cccc4c3c(N)nn4C(=O)CCCCCCCCCCCCCCC(=O)N[C@H](C(=O)N3C[C@H](O)C[C@H]3C(=O)NCc3ccc(-c4scnc4C)cc3)C(C)(C)C)cc2)c1 | Non-Toxic | 
2 | > 1000 |  | Cc1ncsc1-c1ccc(CNC(=O)[C@@H]2C[C@@H](O)CN2C(=O)[C@@H](NC(=O)CCCCCCCCCCCCCCC(=O)n2nc(N)c3c(-c4cccc(NC(=O)Nc5cccc(C(C)C)c5)c4)cccc32)C(C)(C)C)cc1 | Non-Toxic | > 100000
3 | 208 | 70 | Cc1ncsc1-c1ccc(CNC(=O)[C@@H]2C[C@@H](O)CN2C(=O)[C@@H](NC(=O)CCCCCCCCCCC(=O)n2nc(N)c3c(-c4cccc(NC(=O)Nc5cccc(C(C)C)c5)c4)cccc32)C(C)(C)C)cc1 | Non-Toxic | 32800
4 | > 1000 |  | Cc1ccc(F)c(NC(=O)Nc2ccc(-c3cccc4c3c(N)nn4C(=O)CCCCCC(=O)N[C@H](C(=O)N3C[C@H](O)C[C@H]3C(=O)NCc3ccc(-c4scnc4C)cc3)C(C)(C)C)cc2)c1 | Non-Toxic | 133000
